Drawing on ChEMBL document CHEMBL4130550, “Antiproliferative Dimeric Aporphinoid Alkaloids from the Roots of Thalictrum cultratum” (J Nat Prod, 2017), this text covers Activity and IC50 for 1 compound.

The structures appear in SMILES notation. Calls of active or inactive are those of the source. The calls are words filed in the database; no cut-off is given here.

Assay [1] relates to HL-60. In words: Induction of apoptosis in human HL60 cells assessed as early apoptotic cells at 0.3 uM after 24 hrs by Annexin-V-APC/7-AAD staining based flow cytometric method (reference value: 2.26%). It is filed as functional. The method in brief: (§1)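 HL-60 are seeded overnight in six-well plates, then treated in triplicate with 0.06, 0.3 or 1.5 μM, or untreated, for 24 h. Cells are washed in PBS and taken up in annexin V binding buffer. Annexin V-APC is added for 15 min in the dark at 25 °C, and 7-AAD just before flow cytometry. Early apoptosis is annexin V-APC only; late apoptosis is annexin V-APC/7-AAD.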
Background: Flow cytometry measures light scatter and fluorescence of single cells or particles in a stream.

For assay [2], the system named is HL-60. Kind of assay: Cell cycle arrest in human HL60 cells assessed as accumulation at G2 phase at 1.5 uM after 24 hrs by propidium iodide staining based flow cytometric method (reference value: 30.93%). In kind it is functional.
The test system of the next assay is PC-3. In words: Antiproliferative activity against human PC3 cells by MTT assay. It is filed as functional, cell-based. Summed up: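 PC-3 (ATCC) in supplemented RPMI-1640 with 10% FBS at 37 °C, 5% CO2. Log-phase cells get graded concentrations in triplicate. MTT (5 mg/mL solution) is added for a further 4 h, then dissolved in DMSO and read at 490 nm. IC50 is from the average of three parallel experiments. Negative reference is 0.1% DMSO.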
(Formazan colour is commonly taken as a measure of viable cells.)

The subject of assay [3] is HL-60. Kind of assay: Induction of mitochondrial membrane potential loss in human HL60 cells assessed as intact mitochondrial membrane potential at 0.3 uM after 24 hrs by JC1 staining based flow cytometric method (reference value: 99.42%). In kind it is functional.
Assay [4] relates to HL-60. In words: Cell cycle arrest in human HL60 cells assessed as accumulation at S phase at 0.06 uM after 24 hrs by propidium iodide staining based flow cytometric method (reference value: 25.75%). In kind it is functional.
Assay [5] deals with HL-60. In words: Cell cycle arrest in human HL60 cells assessed as accumulation at S phase at 1.5 uM after 24 hrs by propidium iodide staining based flow cytometric method (reference value: 25.75%). In kind it is functional.
The subject of assay [6] is HL-60. In words: Induction of apoptosis in human HL60 cells assessed as early apoptotic cells at 1.5 uM after 24 hrs by Annexin-V-FITC/propidium iodide staining based flow cytometric method (reference value: 2.8%). It is filed as functional.
For assay [7], the system named is HL-60. In words: Induction of mitochondrial membrane potential loss in human HL60 cells assessed as collapse of the mitochondrial membrane potential at 0.3 uM after 24 hrs by JC1 staining based flow cytometric method (reference value: 0.58%). In kind it is functional.
Assay [8] deals with HL-60. In words: Induction of morphological changes in human HL60 cells assessed as chromatin condensation at 0.06 to 1.5 uM after 24 hrs by Hoechst 33258 staining based fluorescence microscopic analysis. It is filed as functional, cell-based.
Assay [9] has as its system HL-60. Kind of assay: Antiproliferative activity against human HL60 cells after 72 hrs by tryphan blue staining based hematocytometric method. It is filed as functional, cell-based. The following applies: HL-60, 72 h. Summed up:
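HL-60 (ATCC) in RPMI-1640 with 10% heat-inactivated FBS, 1 mM glutamine and penicillin/streptomycin, 37 °C, 5% CO2. Cells at 4.5 × 10^4 cells/mL are exposed to a concentration gradient (DMSO stock diluted in absolute EtOH) for 72 h. Trypan blue is added and total cells are counted on a hematocytometer. IC50 is the mean of three parallel experiments. Negative reference is 0.1% DMSO.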

Assay [10] concerns HL-60. In words: Induction of mitochondrial membrane potential loss in human HL60 cells assessed as intact mitochondrial membrane potential at 0.06 uM after 24 hrs by JC1 staining based flow cytometric method (reference value: 99.42%). In kind it is functional.
Assay [11] has as its system HL-60. Kind of assay: Induction of apoptosis in human HL60 cells assessed as early apoptotic cells at 0.06 uM after 24 hrs by Annexin-V-APC/7-AAD staining based flow cytometric method (reference value: 2.26%). In kind it is functional. Summed up: as §1
Assay [12] deals with HL-60. Kind of assay: Induction of apoptosis in human HL60 cells assessed as live cells at 1.5 uM after 48 hrs by Annexin-V-FITC/propidium iodide staining based flow cytometric method (reference value: 94.19%). It is filed as functional.
Assay [13] has as its system HL-60. Kind of assay: Induction of apoptosis in human HL60 cells assessed as necrotic cells at 0.3 uM after 24 hrs by Annexin-V-APC/7-AAD staining based flow cytometric method (reference value: 0.44%). It is filed as functional. The method in brief:
as §1

By IC50 is commonly meant the midpoint of a concentration-inhibition curve. A high value points to weaker potency in that assay. Regarding `COc1cc2c(c(Oc3ccc(C[C@H]4c5cc(OC)c6c(c5CCN4C)OCO6)cc3)c1OC)C[C@H]1c3c(c(OC)c(OC)c(OC)c3-2)CCN1C`, the Activity was 22.76% with HL-60 [1]; 18.53% in the assay with HL-60 [2]; 66.5% in the assay on HL-60 [3]; 31.66% in the assay with HL-60 [4]; 48.45% with HL-60 [5]; 14.79% in the assay on HL-60 [6]. For the same compound, the Activity in the assay with HL-60 [7] stood at 33.5%; in the assay on HL-60 [10], 75.9%; in the assay on HL-60 [11] it was 8.57%; with HL-60 [12], 52.96%; in the assay on HL-60 [13] it was 1.2%. Also, the IC50 with PC-3 turned out to be 5.59 µM; with HL-60 [9], 1.08 µM. For the same compound, the result in the assay on HL-60 [8] was Active.
